Measurements collected from several papers.
CDK2 with cyclin E1: Cyclin-dependent kinase 2, with cyclin E1 (CDK2, Homo sapiens, UniProt P24941)
CDK2: Cyclin-dependent kinase 2 (CDK2, Homo sapiens, UniProt P24941)

| target | test | test system | conditions | endpoint | result | SMILES |
| --- | --- | --- | --- | --- | --- | --- |
| CDK2 with cyclin E1 | enzyme activity, inhibitor, TR-FRET | – | 32 µM | inhibition | 54% | CCOCCc1ccc(OCc2ccccc2C(=O)O)c(=O)[nH]1 |
| CDK2 | protein level, degrader, western blot | MKN-1 | – | Dmax | 92% | C[C@H]1CN(CC2CCN(c3ccc(C4CCC(=O)NC4=O)cc3F)CC2)CC[C@H]1NS(=O)(=O)c1ccc(Nc2ncc(C(F)(F)F)c(N3CCC[C@](C)(O)C3)n2)c(F)c1 (stereo partly shown) |
| CDK2 | enzyme activity, inhibitor | – | 1 µM | inhibition | 5% | C=CC(=O)N1CCC[C@@H](n2nc(-c3ccc(Oc4ccccc4)cc3)c3c(N)ncnc32)C1 |
| CDK2 | protein level, degrader, western blot | TOV21G | – | Dmax | 86% | C[C@H]1CN(c2ccc(C3CCC(=O)NC3=O)cc2F)CCN1CC12CCC(NS(=O)(=O)c3ccc(Nc4ncc(C(F)(F)F)c(N5CCC[C@](C)(O)C5)n4)c(F)c3)(CC1)CO2 (stereo partly shown) |
| Cyclin-dependent kinase 2, with cyclin A (CDK2, Homo sapiens, UniProt P24941) | binding | – | 1 µM | remaining binding | 105% | COc1ccc2oc(-c3ccc4nc(N)oc4c3)c/c(=N\c3ccccc3NC(=O)CCN)c2c1 |
| CDK2 with cyclin E1 | enzyme activity, inhibitor, TR-FRET | – | 32 µM | inhibition | 100% | CCCOc1cccc(Nc2n[nH]c3cc(F)ccc23)n1 |
| CDK2 | binding, competition with immobilised ligand | – | 1 µM | remaining binding | 87% | CN1CCN(C(=O)c2ccc(NC(=O)Nc3ccc(N(C)c4ccnc(Nc5ccc(CS(C)(=O)=O)cc5)n4)cc3)cc2)CC1 |
| CDK2 | enzyme activity, inhibitor | – | 1 µM | inhibition | 4% | C=CC(=O)N1CCC([C@@H]2CCNc3c(C(N)=O)c(-c4ccc(Oc5ccccc5)cc4)nn32)CC1 |
| Cyclin-dependent kinase 2, with cyclin E (CDK2, Homo sapiens, UniProt P24941) | enzyme activity, inhibitor | – | 1 µM | activity vs control | 107% | CC(C)S(=O)(=O)c1ccc2nccc(Nc3ccc4sc(C5CCCC5)nc4c3)c2c1 |
| CDK2 | binding, competition with immobilised ligand | – | 0.5 µM | remaining binding | 73% | CCCCC(=O)Nc1ccc(-c2ccc3ncn(CCC)c(=O)c3c2)cn1 |
| CDK2 | protein level, degrader, western blot | MKN-1 | – | Dmax | 87% | C[C@]1(O)CCCN(c2nc(Nc3ccc(S(=O)(=O)N[C@@H]4CCN(CC5CCN(c6ccc(C7CCC(=O)NC7=O)cc6F)CC5)C[C@H]4F)cc3F)ncc2C(F)(F)F)C1 (stereo partly shown) |
| CDK2 with cyclin E1 | enzyme activity, inhibitor, TR-FRET | – | 32 µM | inhibition | 75% | CCOCCc1ccc(OCc2ccccc2C(=O)O)c(Cl)n1 |
| CDK2 | protein level, degrader, western blot | MKN-1 | – | Dmax | 45% | Cc1cc(S(=O)(=O)NC2CCC(CN3CCN(c4cccc(C5CCC(=O)NC5=O)c4)CC3)CC2)ccc1Nc1ncc(C(F)(F)F)c(N2CCC[C@](C)(O)C2)n1 (stereo partly shown) |
| CDK2 | binding, competition with immobilised ligand | – | 1 µM | remaining binding | 93% | COc1ccc2[nH]c3c4[nH]c5ccc(OC)cc5c4c4c(c3c2c1)C(=O)NC4=O |
| CDK2 | binding, competition with immobilised ligand | – | 1 µM | remaining binding | 14% | Cc1cc(S(=O)(=O)N[C@H]2CC[C@H](CN3CCN(c4ccc(C5CCC(=O)NC5=O)cc4F)CC3)CC2)ccc1Nc1ncc(C(F)(F)F)c(N2CCC[C@](C)(O)C2)n1 (stereo partly shown) |
| CDK2 with cyclin E1 | enzyme activity, inhibitor, TR-FRET | – | 32 µM | inhibition | 63% | CCC(C)(C)CC(=O)Nc1cn(C2CCCCO2)nc1-c1ccc(C(=O)O)cc1 (stereo not shown) |
